Active and inactive are the calls of the source. No cut-off for these calls is given here.

Assay [1] deals with Leishmania donovani. Briefly: Induction of apoptosis in Leishmania donovani MHOM/IN/80/Dd8 promastigotes assessed as DNA fragmentation by measuring bright green coloured positive apoptotic nuclei at 50 uM incubated for 72 hrs by TUNEL staining based confocal microscopic analysis. Format: functional, organism-based. The essentials: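 Log-phase promastigotes treated with 50 µM for 72 h, washed, adhered to poly-L-lysine slides and fixed in 4% paraformaldehyde. Permeabilized in ice-cold 70% ethanol 30 min. Labeled with TdT/BrdUTP 60 min at 37 °C, then Alexa Fluor 488 anti-BrdU 30 min and PI/RNase A 30 min. Imaged by confocal microscopy; vehicle was 0.1% DMSO.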

The test system of assay [2] is Leishmania donovani. Kind of assay: Antileishmanial activity against amastigote stage of Leishmania donovani MHOM/IN/80/Dd8 harboring luciferase gene infected in mouse J774 cells assessed as parasite killing at 50 to 100 uM incubated for 72 hrs by Steady-Glo reagent based luciferase assay. Format: functional. The following applies: dose 50-100 µM. The essentials:
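J774 murine macrophages, 4 × 10⁴ cells/well in RPMI with 10% FBS for 24 h, are infected for 24 h at 37 °C, 5% CO₂ with stationary-phase luciferase-transfected L. donovani Dd8 promastigotes at a 1:8 macrophage:parasite ratio. Compounds are dissolved in DMSO. Luminescence is read after Steady-Glo is added in PBS. IC₅₀ is taken from a four-parameter Hill nonlinear regression. Miltefosine is the reference.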

Assay [3] concerns Leishmania donovani. Kind of assay: Induction of apoptosis in Leishmania donovani MHOM/IN/80/Dd8 promastigotes assessed as early apoptotic cells at 50 uM measured after 72 hrs by Alexa fluor488-AnnexinV/PI staining based FACSCalibur flow cytometry analysis (reference value: 10.3%). Format: functional.
Assay [4] has as its system Leishmania donovani. Kind of assay: Induction of apoptosis in Leishmania donovani MHOM/IN/80/Dd8 promastigotes assessed as early apoptotic cells at 50 uM measured after 48 hrs by Alexa fluor488-AnnexinV/PI staining based FACSCalibur flow cytometry analysis (reference value: 10.3%). Format: functional.
Assay [5] deals with Leishmania donovani. Kind of assay: Antileishmanial activity against Leishmania donovani MHOM/IN/80/Dd8 infected in BALB/c mouse assessed as reduction in intracellular amastigote burden in spleen at 50 mg/kg, ip for 5 days and measured at 1 week post-treatment by Giemsa staining based assay relative to control. Format: functional. The following applies: MHOM/IN/80/Dd8, ip, 288 h, time 12 day. The essentials: (§1)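 Female BALB/c mice (20–25 g), 5/group, infected iv with 2 × 10^7 stationary-phase L. donovani promastigotes. Infection confirmed at 2 wk, then 50 mg/kg ip daily for 5 consecutive days. Vehicle was 5% DMSO. Sacrificed day 7 post-treatment. Giemsa-stained liver/spleen impression smears counted as amastigotes/1000 nucleated cells, expressed as LDU (amastigotes per nucleated cell × organ weight in mg), compared with untreated infected controls.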

In the next assay the test system is Splenocyte. Kind of assay: Immunomodulatory activity in BALB/c mouse infected with Leishmania donovani amastigotes assessed as increase in IL-12 level in splenocytes supernatants at 50 mg/kg, ip for 5 days. Format: functional, organism-based. The conditions noted are these: time 5.0 day.
The subject of assay [6] is Leishmania donovani. Kind of assay: Induction of apoptosis in Leishmania donovani MHOM/IN/80/Dd8 promastigotes assessed as early apoptotic cells at 50 uM measured after 24 hrs by Alexa fluor488-AnnexinV/PI staining based FACSCalibur flow cytometry analysis (reference value: 10.3%). Format: functional.
Assay [7] has as its system Leishmania donovani. Kind of assay: Induction of apoptosis in Leishmania donovani MHOM/IN/80/Dd8 promastigotes assessed as late apoptotic cells at 50 uM measured after 72 hrs by Alexa fluor488-AnnexinV/PI staining based FACSCalibur flow cytometry analysis (reference value: 0.7%). Format: functional.
In assay [8] the test system is Leishmania donovani. Kind of assay: Antileishmanial activity against Leishmania donovani MHOM/IN/80/Dd8 infected in BALB/c mouse assessed as reduction in intracellular amastigote burden in liver at 50 mg/kg, ip for 5 days and measured at 1 week post-treatment by Giemsa staining based assay relative to control. The conditions noted are these: MHOM/IN/80/Dd8, ip, 288 h, time 12 day. Format: functional. The essentials:
as §1

For the compound `N#Cc1c(N2CCN(c3ccccc3O)CC2)cc(-c2ccccc2)oc1=O`, in the assay on Leishmania donovani [1], the outcome was Active. The Activity in the assay with Leishmania donovani [2] was >89%; with Leishmania donovani [3], 41.4%; in the assay on Leishmania donovani [4], 39.1%; with Leishmania donovani [6] it was 15.4%; in the assay on Leishmania donovani [7], 13.1%. Also, the inhibition in vivo at 50 mg/kg with Leishmania donovani [5] turned out to be 56.9%; in the assay with Leishmania donovani [8], 67.3%. Moreover, the outcome in the assay on Splenocyte was inactive.

Values taken from ChEMBL document CHEMBL4837217, “Design, synthesis, in vitro and in vivo biological evaluation of pyranone-piperazine analogs as potent antileishmanial agents” (Eur J Med Chem, 2021).
